The entries come from a sample that favours hits as a whole.
XBP1 UPR activ: adaptive UPR (XBP1) activation; 330,000 compounds, 0.33% hits; activation, % at 20 µM; CHO-XBP1 luciferase reporter, IRE1-XBP1 UPR activation, luminescence; percent of tunicamycin response, DMSO as zero;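 active = versus positive control, 20 µM dose yields 30% or more activation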;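 note: 100% = tunicamycin at 10 µg/mL and 0% = DMSO only wells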
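Assay system: CHO-XBP1 luciferase reporter cells; Schedule: 6 h treatment, 37 °C; Detection: glow luminescence from Steady-Glo reagent; Benchmarks: high control tunicamycin 10 µg/mL final, low control DMSO vehicle only.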
CHOP inhibitor: CHOP inhibition in unfolded protein response | CHO-K1 CHOP-promoter luciferase, tunicamycin-induced, 15-18 h | inhibition, % at 10 µM | 220,000 compounds, 3.8% hits;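 active = compounds that reduced the stress-induced luciferase reporter signal by more than about 70% of percent inhibition, limit read from the data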;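 note: 0% = tunicamycin plus vehicle and 100% = wells without tunicamycin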
Bfl-1 A1 inh: inhibitors of the anti-apoptotic protein A1, read as caspase activation. 330,000 compounds, 0.066% hits. caspase activation, % (no concentration beside the values). MEF A1-2A-BIM cells, Caspase-Glo 3/7 luminescence, 3 h; percent of clofoctol response, vehicle zero;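 active = over half of replicate activation scores above 10%, or exactly half above 10 with the replicate mean above 10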
UPR CHOP act: activators of apoptotic arm of unfolded protein response (CHOP); CHO-CHOP luciferase reporter, UPR activation, luminescence; percent of tunicamycin response over DMSO baseline; activation, % at 10 µM; 330,000 compounds, 0.34% hits; AID 449763;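 active = at 10 µM dose, activation of 40% or more, normalized to positive control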;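 note: 100% = tunicamycin at 10 µg/mL and 0% = DMSO alone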
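assay system = CHO CHOP reporter cells | amount = 500 CHO-CHOP cells per well | buffer or medium = F12 with 10% FBS | incubation = 16-18 h cell attachment, then 6 h compound exposure, 37 °C | detection = luminescence read with Steady-Glo | read-out = percent activation relative to tunicamycin control | controls = tunicamycin high control, DMSO low control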
Starred values were filed as active, the others as inactive; / = no result shown.

SMILES	XBP1 UPR activ	CHOP inhibitor	Bfl-1 A1 inh	UPR CHOP act
COc1ccc(Nc2nc(N)c([N+](=O)[O-])c(NCc3ccccc3)n2)cc1	8	15	0	3
C(=N\Nc1nc(-c2cccnc2)nc2ccccc12)/c1ccccc1	1	-6	-4	5
CN(C)c1ccc(NC(=O)C(=O)C2C(=O)Nc3ccccc32)cc1 (stereo not drawn)	-1	-16	-4	3
Cc1ccnn1CC(=O)N/N=C/c1cn[nH]c1-c1ccc(F)cc1	-4	14	-1	1
C(=N\Nc1nc2ccccc2[nH]1)/c1cccc2nccnc12	15	71*	-1	8
Cc1sc(NC(=O)c2cccc(N3C(=O)CCC3=O)c2)nc1-c1ccccc1	-1	/	0	6
O=S(=O)(c1ccc(-c2csc(Nc3ccc(F)cc3)n2)cc1)N1CCCC1	6	90*	1	1
CCOc1ccc(NC(=S)Nc2ccc(C)c([N+](=O)[O-])c2)cc1	-2	70*	/	0
COc1ccccc1OCCCCN1CCN(C(c2ccccc2)c2ccccc2)CC1	0	86*	1	-1
Cn1cccc1/C=C1\SC(=Nc2ccccc2)NC1=O	18	-18	-5	5
Cc1ccc(C(=O)c2cc(C)sc2NC(=O)CN2CCN(C(=O)c3ccco3)CC2)cc1	6	82*	-1	3
CN(C)S(=O)(=O)c1cccc(NC(=O)COC(=O)c2cccnc2Cl)c1	-1	/	1	1
O=C(O)c1cc(-c2c[nH]c3ccccc23)nc2ccc3ccccc3c12	1	-20	0	0
Cc1cc(NC(=O)c2ccccc2)c(Cl)cc1N	-10	72*	/	-4
CS/C(=N\S(=O)(=O)c1ccccc1)c1ccccc1	-5	25	1	0
CCN(c1ccc(OC)cc1)S(=O)(=O)c1nnc(NC(=O)c2ccc(C)cc2)s1	-4	/	-1	1
CCOC(=O)CNC(=O)CN1CCCN(S(=O)(=O)c2ccc(Br)s2)CC1	-3	6	-1	-2
Cc1ccc2nc(-c3ccc(NC(=O)CSc4nc(N)cc(=O)[nH]4)cc3)sc2c1	4	73*	-2	8
Brc1ccc(-c2nc(N/N=C/c3cccnc3)c3ccccc3n2)cc1	2	74*	-6	3
COc1ccc(C(C)=O)cc1COC(=O)c1cnc(Cl)c(Cl)c1	-2	27	0	1
CC(NC(=O)C(=O)N/N=C\c1ccc([N+](=O)[O-])cc1)c1ccccc1 (stereo not drawn)	-4	84*	0	0
COc1ccc(CN2CCc3ccccc3C2)cc1Br	-1	/	0	2
CCc1cc2c(=O)c(-c3cnn(-c4ccccc4)c3)c(C)oc2cc1OCC(=O)Nc1ccc(F)c(F)c1	-1	86*	0	12
Cc1ccc(S(=O)(=O)N(CC(=O)Nc2cccc([N+](=O)[O-])c2)C2CCCCC2)cc1	-5	23	1	0
S=C(NCCCN1CCOCC1)N1CCN(c2nc(-c3ccc(Cl)cc3)cs2)CC1	28	88*	0	7
SMILES	XBP1 UPR activ	CHOP inhibitor	Bfl-1 A1 inh	UPR CHOP act
Cc1ccnc(N2C(=O)c3ccccc3C2=O)c1	-1	/	0	-1
O=C(/C(=C/O)N=Nc1ccccc1)c1ccc(Cl)cc1	5	92*	0	4
CCOc1ccc(N2C(=O)CC(Sc3nnnn3-c3ccccc3)C2=O)cc1 (stereo not drawn)	/	108*	/	/
CCOC(=O)c1cc2sccc2n1Cc1ccccc1	0	80*	2	-1
Cc1ccc(-c2nnc(N3CCC(C)CC3)c3ccccc23)cc1C	7	90*	1	2
CC(=O)c1sc(NC(=O)CN2C(=O)C3CCCCC3C2=O)nc1-c1ccccc1 (stereo not drawn)	0	/	-1	-1
Cc1ccc(C(C)C)c(OCC(=O)N/N=C/c2cccn2C)c1	-4	96*	0	1
C=CCn1c(=O)c2ccc(C(=O)NCc3ccccc3)cc2n(Cc2ccc(Cl)cc2)c1=O	24	86*	0	4
CCOC(=O)c1c(-c2ccc(C)cc2)csc1NC(=O)C1CCCO1 (stereo not drawn)	-1	58	1	3
CCC(=O)c1ccc(OCC(O)CN2CCN(C(c3ccccc3)c3ccccc3)CC2)cc1 (stereo not drawn)	-1	86*	0	0
FC(F)(F)c1cccc(-c2nc3nc(Cl)c(Cl)nc3[nH]2)c1	-5	74*	-11	12
CC(C)Cn1c(=O)c(C(=O)Nc2ccccc2S(N)(=O)=O)c(O)c2ccccc21	8	73*	-2	0
Oc1ccccc1-c1cc(C(F)(F)F)nc(-c2ccccc2)n1	-2	73*	0	-2
Cc1ccc(NC(=O)/C=C/c2cccc(C(F)(F)F)c2)cc1	0	35	-1	7
Cc1ccsc1-c1nc(CSCC(=O)NCc2ccc3c(c2)OCO3)c(C)o1	0	81*	0	1
COc1ccc(CNCC(O)(c2ccc(F)cc2)c2ccc(F)cc2)cc1OC	-2	/	1	-1
Cc1onc(-c2c(Cl)cccc2Cl)c1C(=O)N1CCOCC1	2	/	0	0
COC(=O)c1c(NC(=O)C2CC2)sc2c1CCCC2	1	77*	0	0
CCOC(=O)N1CCN(c2nc(-c3ccc(F)cc3)cs2)CC1	4	78*	0	2
CN1C(=O)/C(=C/c2ccccc2Cl)Sc2ccc(C(=O)NCc3cccnc3)cc21	-1	81*	0	1
COc1ccc(Nc2nc(Cl)nc(Nc3ccc(OC)cc3)n2)cc1	1	71*	1	1
CCNC(=O)CON=C1c2ccccc2-c2ccccc21	-1	17	0	0
CCN(CC(=O)Nc1ccc2c(c1)OCCO2)C(=O)c1cc(=O)[nH]c2ccccc12	-2	/	1	2
COC(=O)c1c(NC(NC(=O)C(C)C)C(Cl)(Cl)Cl)sc2c1CCC2 (stereo not drawn)	0	34	0	0
O=C(N/N=C/c1cc(Br)ccc1OC(=O)c1ccc(Br)cc1)c1ccncc1	-2	/	0	-2
SMILES	XBP1 UPR activ	CHOP inhibitor	Bfl-1 A1 inh	UPR CHOP act
Cc1ccccc1N1CC(=O)N(c2ccccc2C)CC1=O	-3	4	1	-3
CN1CCN(CC(=O)Nc2ccc(Oc3ccccc3)cc2)CC1	0	-21	0	3
Cc1nc(NC(=O)/C=C/c2ccccc2)sc1C(=O)NCCO	0	10	2	2
CC(=O)OC[C@]12CC[C@H]3[C@@](C)(CC[C@H]4C(C)(C)CCC[C@]34C)[C@@H]1C[C@H](C1=CC(=O)O[C@H]1OC(C)=O)O2	-6	/	62*	1
C[C@@H](CC#N)CN1CC[C@H](C(C)(C)C)CCC1=O	0	/	0	-1
Cc1cc(C(C)(C)C)oc1C(=O)N(CC(=O)NC1CCCC1)c1cccc(C(F)(F)F)c1	0	83*	0	-1
O=[N+]([O-])c1cccc(S(=O)(=O)NCc2ccncc2)c1	9	/	1	5
Cc1cccc(OCC(O)Cn2c(-n3nc(C)cc3C)nc3c2c(=O)[nH]c(=O)n3C)c1 (stereo not drawn)	-2	73*	0	1

Screening data: PubChem BioAssay, several laboratories
